{"source": "ChEMBL document CHEMBL5724801", "about": "“EUbOPEN Chemogenomics Library - Multiplex” (2024)", "test_system": "Fibroblast", "assay": "Multiplex assay against human fibroblast", "assay_type": "toxicity, cell-based", "summary_of_the_method": "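Per cents of healthy-nucleus cells form the tubulin, mitochondrial-mass and membrane-permeability phenotype values. Live cells were stained at seeding with Hoechst33342, BioTracker Green Microtubule Cytoskeleton Dye, MitoTracker Red and Annexin V Alexa Fluor 680. After compound addition they were imaged on a CQ1 microscope at 37°C and 5% CO2, and CellPathfinder machine-learning gating split them into Hoechst high-intensity objects or normal cells, normal cells into healthy, pyknosed or fragmented nuclei, and pyknosed cells into mitotic or apoptotic.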", "key": {"[1]": {"details": "12 h, 1 µM, compound concentration 1 uM"}, "[2]": {"details": "12 h, 10 µM, compound concentration 10 uM"}, "[3]": {"details": "24 h, 1 µM, compound concentration 1 uM"}, "[4]": {"details": "24 h, 10 µM, compound concentration 10 uM"}, "[5]": {"details": "48 h, 1 µM, compound concentration 1 uM"}, "[6]": {"details": "48 h, 10 µM, compound concentration 10 uM"}}, "note": "Values joined by “and” are separate entries in the source; they are usually repeats but may differ in a detail not shown here. Equal entries are not always repeated."}
{"smiles": "Cn1ncnc1COc1nn2c(-c3cc(F)ccc3F)nnc2cc1C(C)(C)C", "values": [{"measurement": "Population Apoptotic (%)", "setting": "[1]", "value": "5.08% and 12.9%"}, {"measurement": "Population Fragmented Nuclei (%)", "setting": "[1]", "value": "11.68% and 7.25%"}, {"measurement": "Population Healthy Nuclei (%)", "setting": "[1]", "value": "58.38% and 76.68%"}, {"measurement": "Population Hoechst High Intensity Objects (%)", "setting": "[1]", "value": 0, "unit": "%"}, {"measurement": "Population Mitochondria Different-Phenotype (%)", "setting": "[1]", "value": "6.09% and 8.11%"}, {"measurement": "Population Mitotic Cells (%)", "setting": "[1]", "value": "94.92% and 87.1%"}, {"measurement": "Population Normal (%)", "setting": "[1]", "value": 100, "unit": "%"}, {"measurement": "Population Pyknosed Nuclei (%)", "setting": "[1]", "value": "29.95% and 16.06%"}, {"measurement": "Population Tubulin-Different-Phenotype (%)", "setting": "[1]", "value": "13.04% and 21.62%"}, {"measurement": "Total Cell Count", "setting": "[1]", "value": "197 and 193"}, {"measurement": "Population Apoptotic (%)", "setting": "[2]", "value": "6.76% and 16.22%"}, {"measurement": "Population Healthy Nuclei (%)", "setting": "[2]", "value": "51.12% and 80%"}, {"measurement": "Population Hoechst High Intensity Objects (%)", "setting": "[2]", "value": 0, "unit": "%"}, {"measurement": "Population Mitochondria Different-Phenotype (%)", "setting": "[2]", "value": "14.04% and 8.67%"}, {"measurement": "Population Mitotic Cells (%)", "setting": "[2]", "value": "93.24% and 83.78%"}, {"measurement": "Population Normal (%)", "setting": "[2]", "value": 100, "unit": "%"}, {"measurement": "Population Pyknosed Nuclei (%)", "setting": "[2]", "value": "33.18% and 15.1%"}, {"measurement": "Population Tubulin-Different-Phenotype (%)", "setting": "[2]", "value": "35.96% and 51.02%"}, {"measurement": "Total Cell Count", "setting": "[2]", "value": "223 and 245"}, {"measurement": "Population Fragmented Nuclei (%)", "setting": "[3]", "value": "8.72% and 5.03%"}, {"measurement": "Population Healthy Nuclei (%)", "setting": "[3]", "value": "67.89% and 83.42%"}, {"measurement": "Population Hoechst High Intensity Objects (%)", "setting": "[3]", "value": 0, "unit": "%"}, {"measurement": "Population Mitochondria Different-Phenotype (%)", "setting": "[3]", "value": "1.35% and 7.23%"}, {"measurement": "Population Mitotic Cells (%)", "setting": "[3]", "value": "94.12% and 60.87%"}, {"measurement": "Population Normal (%)", "setting": "[3]", "value": 100, "unit": "%"}, {"measurement": "Population Pyknosed Nuclei (%)", "setting": "[3]", "value": "23.39% and 11.56%"}, {"measurement": "Population Tubulin-Different-Phenotype (%)", "setting": "[3]", "value": "10.14% and 19.28%"}, {"measurement": "Total Cell Count", "setting": "[3]", "value": "218 and 199"}, {"measurement": "Population Apoptotic (%)", "setting": "[4]", "value": "13.24% and 17.24%"}, {"measurement": "Population Fragmented Nuclei (%)", "setting": "[4]", "value": "8.07% and 9.51%"}, {"measurement": "Population Healthy Nuclei (%)", "setting": "[4]", "value": "61.43% and 79.47%"}, {"measurement": "Population Hoechst High Intensity Objects (%)", "setting": "[4]", "value": 0, "unit": "%"}, {"measurement": "Population Mitochondria Different-Phenotype (%)", "setting": "[4]", "value": "11.68% and 10.05%"}, {"measurement": "Population Mitotic Cells (%)", "setting": "[4]", "value": "86.76% and 82.76%"}, {"measurement": "Population Normal (%)", "setting": "[4]", "value": 100, "unit": "%"}, {"measurement": "Population Pyknosed Nuclei (%)", "setting": "[4]", "value": "30.49% and 11.03%"}, {"measurement": "Population Tubulin-Different-Phenotype (%)", "setting": "[4]", "value": "45.99% and 56.46%"}, {"measurement": "Total Cell Count", "setting": "[4]", "value": "223 and 263"}, {"measurement": "Population Fragmented Nuclei (%)", "setting": "[5]", "value": "7.91% and 5.24%"}, {"measurement": "Population Healthy Nuclei (%)", "setting": "[5]", "value": "84.58% and 83.81%"}, {"measurement": "Population Hoechst High Intensity Objects (%)", "setting": "[5]", "value": 0, "unit": "%"}, {"measurement": "Population Mitochondria Different-Phenotype (%)", "setting": "[5]", "value": "12.15% and 3.41%"}, {"measurement": "Population Mitotic Cells (%)", "setting": "[5]", "value": "68.42% and 91.3%"}, {"measurement": "Population Normal (%)", "setting": "[5]", "value": 100, "unit": "%"}, {"measurement": "Population Pyknosed Nuclei (%)", "setting": "[5]", "value": "7.51% and 10.95%"}, {"measurement": "Total Cell Count", "setting": "[5]", "value": "253 and 210"}, {"measurement": "Population Apoptotic (%)", "setting": "[6]", "value": "23.08% and 30.77%"}, {"measurement": "Population Fragmented Nuclei (%)", "setting": "[6]", "value": "10.08% and 8.8%"}, {"measurement": "Population Healthy Nuclei (%)", "setting": "[6]", "value": "78.99% and 86%"}, {"measurement": "Population Hoechst High Intensity Objects (%)", "setting": "[6]", "value": 0, "unit": "%"}, {"measurement": "Population Mitochondria Different-Phenotype (%)", "setting": "[6]", "value": "8.51% and 7.44%"}, {"measurement": "Population Mitotic Cells (%)", "setting": "[6]", "value": "76.92% and 69.23%"}, {"measurement": "Population Normal (%)", "setting": "[6]", "value": 100, "unit": "%"}, {"measurement": "Population Pyknosed Nuclei (%)", "setting": "[6]", "value": "10.92% and 5.2%"}, {"measurement": "Population Tubulin-Different-Phenotype (%)", "setting": "[6]", "value": "38.3% and 59.07%"}, {"measurement": "Total Cell Count", "setting": "[6]", "value": "238 and 250"}]}
